According to ChEMBL document CHEMBL3396961, “Novel pyrazole-5-carboxamide and pyrazole-pyrimidine derivatives: synthesis and anticancer activity” (Eur J Med Chem, 2015):

Key:
[1] = Cytotoxicity against human SGC7901 cells after 48 hrs by MTT assay; assay type: functional, cell-based; conditions: SGC-7901, 48 h
Summary of the method: (§1)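 Cells were grown to log phase in RPMI 1640 with 10% FBS and seeded at 3×10^4 cells/mL. After 24 h preincubation (37 °C, 5% CO2) they were exposed 48 h to preset concentrations, 6 wells each; vehicle 0.1% DMSO, 5-fluorouracil as reference. MTT (2.5 mg/mL in PBS) for 4 h, formazan dissolved in DMSO, A570 read. IC50 taken at 50% survival; mean ± SD of three experiments in triplicate.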

MGC-803 [2] = assay: Cytotoxicity against human MGC803 cells after 48 hrs by MTT assay; assay type: functional, cell-based; conditions: MGC-803, 48 h; summary of the method: as §1
Bcap37 = assay: Cytotoxicity against human Bcap37 cells after 48 hrs by MTT assay; assay type: functional, cell-based; conditions: Bcap37, 48 h; summary of the method: as §1
[3] = molecular target: Telomerase reverse transcriptase (Homo sapiens, UniProt O14746); assay: Inhibition of telomerase in human MGC803 cells after 24 hrs by TRAP-PCR-ELISA; assay type: cell-based, MGC-803
MGC-803 [4] = assay: Cell cycle arrest in human MGC803 cells assessed as accumulation at G1 phase at 3 uM after 48 hrs by propidium iodide staining-based flow cytometry (reference value: 62.91%); assay type: functional
MGC-803 [5] = assay: Cell cycle arrest in human MGC803 cells assessed as accumulation at G2 phase at 3 uM after 48 hrs by propidium iodide staining-based flow cytometry (reference value: 6.7%); assay type: functional
MGC-803 [6] = assay: Cell cycle arrest in human MGC803 cells assessed as accumulation at S phase at 3 uM after 48 hrs by propidium iodide staining-based flow cytometry (reference value: 30.38%); assay type: functional

Chain of Telomerase reverse transcriptase (O14746 whole entry): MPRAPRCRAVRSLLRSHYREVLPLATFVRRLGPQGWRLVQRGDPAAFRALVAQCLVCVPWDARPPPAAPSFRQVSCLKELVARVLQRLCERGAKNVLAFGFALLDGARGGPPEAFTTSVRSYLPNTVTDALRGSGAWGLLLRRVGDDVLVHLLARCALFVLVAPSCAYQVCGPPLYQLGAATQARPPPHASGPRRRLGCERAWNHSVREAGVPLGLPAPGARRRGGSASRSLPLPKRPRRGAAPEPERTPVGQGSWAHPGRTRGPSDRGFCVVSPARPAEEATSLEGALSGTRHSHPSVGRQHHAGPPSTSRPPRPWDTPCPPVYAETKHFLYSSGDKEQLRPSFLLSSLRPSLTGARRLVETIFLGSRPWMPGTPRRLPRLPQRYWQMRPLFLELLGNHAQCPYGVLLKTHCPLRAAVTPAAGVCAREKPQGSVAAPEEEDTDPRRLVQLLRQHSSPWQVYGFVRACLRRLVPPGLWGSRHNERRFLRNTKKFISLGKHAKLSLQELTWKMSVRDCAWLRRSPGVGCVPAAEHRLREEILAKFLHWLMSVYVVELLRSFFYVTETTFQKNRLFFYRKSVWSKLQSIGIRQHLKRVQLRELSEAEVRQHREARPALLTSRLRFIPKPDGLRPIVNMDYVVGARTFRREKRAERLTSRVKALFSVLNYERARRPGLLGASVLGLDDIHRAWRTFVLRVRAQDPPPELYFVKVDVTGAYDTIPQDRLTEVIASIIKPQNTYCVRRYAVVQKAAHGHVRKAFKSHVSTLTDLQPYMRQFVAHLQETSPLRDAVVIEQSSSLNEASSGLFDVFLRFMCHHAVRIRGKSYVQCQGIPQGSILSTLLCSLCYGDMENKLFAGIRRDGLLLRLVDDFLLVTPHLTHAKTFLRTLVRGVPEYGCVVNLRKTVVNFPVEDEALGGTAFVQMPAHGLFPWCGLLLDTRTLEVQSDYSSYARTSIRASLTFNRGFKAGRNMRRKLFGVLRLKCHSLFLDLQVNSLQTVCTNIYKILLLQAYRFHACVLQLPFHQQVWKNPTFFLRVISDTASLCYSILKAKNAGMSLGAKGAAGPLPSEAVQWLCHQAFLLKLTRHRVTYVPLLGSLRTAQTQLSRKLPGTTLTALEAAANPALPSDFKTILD

Structure (SMILES): CCCc1nn(C)c(C(N)=O)c1NC(=O)/C=C/c1ccccc1
- IC50 [1]: 8.11 µM
- IC50 (MGC-803 [2]): 3.44 µM
- IC50 (Bcap37): 46.7 µM
- IC50 [3]: 1.98 µM

Structure (SMILES): CCCc1nn(C)c(C(N)=O)c1NC(=O)c1cc(OC)c(OC)c(OC)c1
- IC50 [1]: 13.4 µM
- IC50 (MGC-803 [2]): 4.57 µM
- IC50 (Bcap37): 40.4 µM
- IC50 [3]: 7.87 µM

Structure (SMILES): CCCc1nn(C)c(C(N)=O)c1NC(=O)/C=C/c1cc(OC)c(OC)c(OC)c1
- IC50 [1]: 12.8 µM
- IC50 (MGC-803 [2]): 4.24 µM
- IC50 (Bcap37): 55.7 µM
- IC50 [3]: 3.49 µM

Structure (SMILES): CCCc1nn(C)c(C(N)=O)c1NC(=O)c1cc(OC)c(OC)cc1OC
- IC50 [1]: 34.8 µM
- IC50 (MGC-803 [2]): 29.5 µM
- IC50 (Bcap37): 33.5 µM
- IC50 [3]: 12.2 µM

Structure (SMILES): CCCc1nn(C)c(C(N)=O)c1NC(=O)/C=C/c1ccco1
- IC50 [1]: 8.3 µM
- IC50 (MGC-803 [2]): 3.01 µM
- IC50 (Bcap37): 10.5 µM
- Activity (MGC-803 [4]): 59.82%
- Activity (MGC-803 [5]): 2.46%
- Activity (MGC-803 [6]): 42.2%
- IC50 [3]: 1.02 µM

Structure (SMILES): CCCc1nn(C)c2c(=O)[nH]c(/C=C/c3ccccc3)nc12
- IC50 [1]: 17.2 µM
- IC50 (MGC-803 [2]): 22.6 µM
- IC50 (Bcap37): 45.3 µM

Structure (SMILES): CCCc1nn(C)c2c(=O)[nH]c(/C=C/c3cc(OC)c(OC)c(OC)c3)nc12
- IC50 [1]: 25.7 µM
- IC50 (MGC-803 [2]): 32.8 µM
- IC50 (Bcap37): 37.4 µM
- IC50 [3]: 19 µM

Structure (SMILES): CCCc1nn(C)c2c(=O)[nH]c(/C=C/c3ccco3)nc12
- IC50 [1]: 10.3 µM
- IC50 (MGC-803 [2]): 7.14 µM
- IC50 (Bcap37): 28.7 µM
- IC50 [3]: 15.2 µM

Structure (SMILES): O=c1[nH]cc(F)c(=O)[nH]1 [FLUOROURACIL]
- IC50 [1]: 6.56 µM
- IC50 (Bcap37): 5.18 µM
